The text below walks through data of ChEMBL document CHEMBL4014309, “Development of an Acrylate Derivative Targeting the NLRP3 Inflammasome for the Treatment of Inflammatory Bowel Disease” (J Med Chem, 2017).

The source made the active and inactive calls. No cut-off for these calls is given here.

Series [1] in a line: Cysteamine reactivity in PBS assessed as free compound level at pH 7.4 measured after 30 mins by DTNB reagent based RP-UHPLC analysis. The procedure, abridged: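 The compound was reacted with excess cysteamine in pH 7.4 phosphate buffer with CH3CN cosolvent at 37 °C. Remaining compound was followed by UHPLC over 4 h, sampled at 30 min, 60 min and 4 h, and expressed as percent of starting concentration.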

Series [2] can be described thus: Cytotoxicity against human THP1 cells assessed as cell viability at 100 uM after 72 hrs by MTT assay. It counts as cell-based. Particulars: THP-1 cells, read-out: Activity. Summed up: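 Human THP-1 cells were exposed to 0.1–100 µM for 72 h, and viability was read by MTT. TC50 is the concentration that cuts viability by 50%; percent viable cells at 100 µM is also reported. Mean ± SEM of ≥3 experiments.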
For orientation: Tetrazolium assays rely on reduction of a dye to a coloured formazan, in cell work by metabolically active cells.

Series [3] concerns the target NACHT, LRR and PYD domains-containing protein 3 (Homo sapiens) (UniProt Q96P20). As to the kind of experiment: Inhibition of recombinant human NLRP3 ATPase assessed as hydrolysis of ATP at 100 uM preincubated for 15 mins followed by addition of ATP measured after 40 mins by ADP-Glo assay. Summed up:
(§1)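 Human recombinant NLRP3 (0.105 µg) in 20 mM Tris-HCl pH 7.8, 133 mM NaCl, 20 mM MgCl2, 3 mM KCl, 0.56 mM EDTA, 0.5% DMSO. Compound (100 or 50 µM) was preincubated 15 min at 37 °C, then ATP (250 µM) was added for 40 min at 37 °C. ADP was read by ADP-Glo luminescence. Result is % inhibition vs vehicle; mean ± SEM, ≥3 experiments.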
On the technique in general: ADP-Glo turns the ADP formed in a reaction into a luminescent signal.

The species entered for the next series is Mus musculus. The experiment in a line: Inhibition of NF-kB signaling pathway in C57BL/6 mouse bone marrow derived macrophages assessed as reduction in LPS-induced TNFalpha gene expression at 10 to 100 uM preincubated for 30 mins followed by LPS stimulation measured after 4 hrs by qRT-PCR analysis. Summed up:
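C57BL/6 bone marrow macrophages, differentiated with 20% L-cell medium, were preincubated with compound for 30 min. They were then left untreated or given LPS (1 ng/mL, 4 h). Tnfa, Il6 and Il1b expression was measured by quantitative RT-PCR as 2^-ΔΔCt.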

In another series the target is T1, Caspase-1 (Homo sapiens) (UniProt P29466).
T1 sequence (whole entry): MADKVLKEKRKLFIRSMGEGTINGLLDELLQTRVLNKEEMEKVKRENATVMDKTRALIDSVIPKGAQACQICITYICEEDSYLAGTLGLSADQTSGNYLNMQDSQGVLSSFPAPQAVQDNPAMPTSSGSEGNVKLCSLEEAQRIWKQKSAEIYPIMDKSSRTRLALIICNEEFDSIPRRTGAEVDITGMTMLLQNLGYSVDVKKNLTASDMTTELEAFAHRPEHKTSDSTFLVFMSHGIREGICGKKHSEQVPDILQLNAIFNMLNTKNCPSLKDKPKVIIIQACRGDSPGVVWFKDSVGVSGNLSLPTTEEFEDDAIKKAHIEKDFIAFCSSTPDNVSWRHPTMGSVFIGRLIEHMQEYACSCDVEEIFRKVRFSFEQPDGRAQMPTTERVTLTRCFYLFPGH
As to the kind of experiment: Inhibition of recombinant human caspase-1 at 10 to 100 uM using z-YVAD-AFC as substrate measured every 10 mins for 3 hrs by fluorescence analysis.

In series [4] the target is NACHT, LRR and PYD domains-containing protein 3 (Homo sapiens) (UniProt Q96P20). The experiment in a line: Irreversible inhibition of His-FLAG- tagged NLRP3-ATPase (unknown origin) at 100 uM preincubated for 55 mins followed by ATP addition measured after 40 mins by ADP-Glo assay. The procedure, abridged:
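His-FLAG NLRP3 (105 ng/well) captured on anti-FLAG-coated, BSA-blocked wells for 3 h at 4 °C. Compound (100 µM final, 2% DMSO) preincubated 55 min at 37 °C. Wells were washed three times (or not washed), then ATP (250 µM) was added for 40 min at 37 °C. ADP was read by ADP-Glo. Equal protein loading was checked by anti-His ELISA.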

Series [5] is described as follows: Stability of the compound in simulated intestinal fluid at 1.56 mg as suspension in olive oil and pH 7 after 2 hrs by UHPLC-MS analysis. Summed up: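 1.56 mg suspended in 100 µL olive oil, mixed with 100 µL SGF (pH 2, pepsin 3.2 mg/mL) for 2 h at 37 °C with shaking. Then 200 µL SIF (pH 7, pancreatin 2 mg/mL) was added for a further 2 h. Dedicated samples at 0, 30, 60 and 120 min were extracted with acetonitrile and analysed by UHPLC-MS. ≥3 repeats.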

For the next series, the system named is Duodenum. As to the kind of experiment: Drug metabolism in Sprague-Dawley rat duodenum assessed as 2-(2-chlorobenzyl)acrylic acid level at 12.5 mg as suspension in olive oil measured after 2 hrs by UHPLC-MS analysis. It counts as ADME, tissue-based. Particulars: in vivo.
Series [6] has as its system Rattus norvegicus. The experiment in a line: Antiinflammatory activity in DNBS-induced Sprague-Dawley rat colitis model assessed as DNBS-induced decrease in colonic length at 50 mg/kg/day, ig administered as suspension in olive oil for 6 days simulatneously with 6 days of DNBS-challenge (reference value: -34.4%). It counts as functional. Further details: scale not given: the % may be the effect or the level left.

Series [7] relates to Rattus norvegicus. As to the kind of experiment: Antiinflammatory activity in DNBS-induced Sprague-Dawley rat colitis model assessed as DNBS-induced macroscopic damage score at 25 mg/kg/day, ig administered as suspension in olive oil for 6 days simulatneously with 6 days of DNBS-challenge (reference value: 8.6 +/- 0.6). It counts as functional.
The test system of series [8] is Rattus norvegicus. As to the kind of experiment: Antiinflammatory activity in DNBS-induced Sprague-Dawley rat colitis model assessed as DNBS-induced macroscopic damage score at 50 mg/kg/day, ig administered as suspension in olive oil for 6 days simulatneously with 6 days of DNBS-challenge (reference value: 8.6 +/- 0.6). It counts as functional.
For series [9], the system named is Rattus norvegicus. The experiment in a line: Anti-inflammatory activity in DNBS-induced Sprague-Dawley rat colitis model assessed as reduction in DNBS-induced increase in MPO levels in colon at 12.5 to 50 mg/kg/day, ig for 6 days simulatneously with 6 days of DNBS-challenge by ELISA. It counts as functional, organism-based. Summed up: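 DNBS colitis (15 mg intrarectal in 50% ethanol) was treated by the intragastric route for 6 days from induction (1 mg/kg/day in 1% methylcellulose, or 12.5–50 mg/kg/day in olive oil). Colonic samples (30 mg) were taken adjacent and distal to the necrotic area, homogenized, and assayed for MPO by ELISA. Results are ng MPO per mg tissue, mean ± SEM, n = 10.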

The subject of series [10] is Rattus norvegicus. As to the kind of experiment: Anti-inflammatory activity in DNBS-induced Sprague-Dawley rat colitis model assessed as DNBS-induced IL-1beta levels in colon at 50 mg/kg/day, ig for 6 days simulatneously with 6 days of DNBS-challenge by ELISA (reference value: 22.3 +/- 2.9 ng/mg). It counts as functional.
Series [11] deals with Rattus norvegicus. As to the kind of experiment: Anti-inflammatory activity in DNBS-induced Sprague-Dawley rat colitis model assessed as DNBS-induced TNFalpha levels in colon at 12.5 mg/kg/day, ig for 6 days simulatneously with 6 days of DNBS-challenge by ELISA (reference value: 5.9 +/- 0.6 pg/mg). It counts as functional.
The target of series [12] is NACHT, LRR and PYD domains-containing protein 3 (Homo sapiens) (UniProt Q96P20). As to the kind of experiment: Inhibition of recombinant human NLRP3 ATPase assessed as hydrolysis of ATP preincubated for 15 mins followed by addition of ATP measured after 40 mins by ADP-Glo assay. The procedure, abridged:
as §1

NACHT, LRR and PYD domains-containing protein 3 (Homo sapiens), sequence (Q96P20 whole entry, the tested form may be a part): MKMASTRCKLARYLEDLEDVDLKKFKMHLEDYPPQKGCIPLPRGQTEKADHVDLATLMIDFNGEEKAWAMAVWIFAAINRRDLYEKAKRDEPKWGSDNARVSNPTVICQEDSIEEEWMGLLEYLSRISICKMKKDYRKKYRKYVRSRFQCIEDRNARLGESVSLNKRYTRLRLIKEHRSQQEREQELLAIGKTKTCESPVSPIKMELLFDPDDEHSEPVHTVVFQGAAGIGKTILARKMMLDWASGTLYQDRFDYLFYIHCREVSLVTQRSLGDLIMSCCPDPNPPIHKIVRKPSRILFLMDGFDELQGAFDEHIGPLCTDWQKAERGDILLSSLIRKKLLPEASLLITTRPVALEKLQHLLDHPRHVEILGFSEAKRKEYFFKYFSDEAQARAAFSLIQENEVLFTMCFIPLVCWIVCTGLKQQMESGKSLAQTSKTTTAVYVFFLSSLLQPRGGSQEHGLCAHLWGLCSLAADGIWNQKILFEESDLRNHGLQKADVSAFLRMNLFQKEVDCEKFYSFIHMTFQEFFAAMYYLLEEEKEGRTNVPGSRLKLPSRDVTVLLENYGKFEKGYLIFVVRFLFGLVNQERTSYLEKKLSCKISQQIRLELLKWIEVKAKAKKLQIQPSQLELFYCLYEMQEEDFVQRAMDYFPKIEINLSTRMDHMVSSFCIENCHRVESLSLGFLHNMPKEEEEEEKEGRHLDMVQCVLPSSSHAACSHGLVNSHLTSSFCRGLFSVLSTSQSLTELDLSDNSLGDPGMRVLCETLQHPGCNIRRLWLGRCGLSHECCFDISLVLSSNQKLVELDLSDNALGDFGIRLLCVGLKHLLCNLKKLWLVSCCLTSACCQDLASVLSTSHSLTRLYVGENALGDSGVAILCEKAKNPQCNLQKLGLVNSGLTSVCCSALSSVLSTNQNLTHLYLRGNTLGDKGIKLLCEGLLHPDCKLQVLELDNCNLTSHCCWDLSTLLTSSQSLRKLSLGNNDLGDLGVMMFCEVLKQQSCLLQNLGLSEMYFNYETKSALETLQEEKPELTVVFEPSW

For the compound `C=C(Cc1ccccc1Cl)C(=O)OCC`, the Stability is 89.4% in series [1] and greater than 99.5% in [5]. The viability at 72 h, 100 µM in series [2] amounted to 96.6%. In addition, the inhibition in series [3] is 52%; in [4], 45%; in [12] it was “Dose-dependent effect”. For the same compound, in the series listed under Mus musculus, the inhibition entry was “Active”. Moreover, the inhibition entry on Caspase-1 (Homo sapiens) is “inactive”. Besides, the Drug metabolism entry in the series with Duodenum was “Metabolite_Detected”. In addition, the Activity is recorded as -8% in the series on Rattus norvegicus [6], 6.6 ng/mg in the series on Rattus norvegicus [10] and 3.5 pg/mg with Rattus norvegicus [11]. Besides, the Activity_index in the series on Rattus norvegicus [7] is 3.1; in the series with Rattus norvegicus [8] it was 2.8. Further, the result in the series on Rattus norvegicus [9] was Active.

As usually defined, the inhibition is the relative decrease from the control value, in per cent.
